Test system: MS2 coat protein
Test: apparent Kd, MS2 coat protein; higher = weaker binding; RNA-MaP array
Outline: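 Fluorescently labeled MS2 coat protein, from 1.5 nM to 3 μM, was incubated at room temperature with designed RNAs transcribed on an Illumina sequencing chip from sequenced DNA templates. Times ran from 0.8–1.5 h at the lowest concentrations to 10–20 min at the highest, in Tris-HCl pH 7.5 buffer with KCl, MgCl2, BSA, DTT, tRNA and Tween20, with or without input ligand. Each apparent Kd is the median of per-cluster binding-curve fits, and designs with fewer than 10 measured clusters were excluded.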

[1] = designed as: ON switch for flavin mononucleotide, no ligand
[2] = ligand present: flavin mononucleotide, designed as: ON switch for flavin mononucleotide
[3] = designed as: OFF switch for flavin mononucleotide, no ligand
[4] = ligand present: flavin mononucleotide, designed as: OFF switch for flavin mononucleotide
[5] = designed as: OFF switch for theophylline, no ligand
[6] = ligand present: theophylline, designed as: OFF switch for theophylline
[7] = designed as: ON switch for tryptophan, no ligand
[8] = ligand present: tryptophan, designed as: ON switch for tryptophan

Sequence | apparent Kd [1] | apparent Kd [2] | apparent Kd [3] | apparent Kd [4] | further results
AGAGUUAUUGAGAAGGAAACAUUGACAUGAGGAUCACCCAUGUACUUGGCUAAGGAGCCGAGUGUUUAGGAUAUCAUUCAGAUA | 25.6 nM | 9.33 nM |  |  | 
AGGAACGAAGGAUAUGAUGAAUAGUACAUGAGGAUCACCCAUGUGGCCACCUUAGACAUCUCAGAAGGACGAUACU |  |  | 33.6 nM | 25.1 nM | 
AGGAGACGCAAGGAGGAUAUUCAUAUGGUAACAUGAGGAUCACCCAUGUAGUUCUAGUUGGGACUGAAGAAGGCCUUGCUAGCGCA | 21.7 nM | 11.3 nM |  |  | 
AGGAUCCAGGAGAAGGCAACUGUAGUUUGGCAUUGAGGAUAUCCAAAGACCCGCUAGAUAGGAGCACAUGAGGAUCACCCAUGU | 35.5 nM | 19.1 nM |  |  | 
AGUACCAAUGAGGAUACCAGAGUGCGACGCCGAAACCUUGACAUGAGGAUCACCCAUGUACUCCCUUGGCAGCCUGUACUUGCCA |  |  |  |  | apparent Kd [5]: 35.9 nM; apparent Kd [6]: 82.6 nM
AGUUACAUGAGGAUCACCCAUGUCCGGUUGCGAGGACCGGUACGGCCGCCACUCGGGUACAUCCCAGAAAAUACUGAAUGCCUGC |  |  |  |  | apparent Kd [7]: 55.4 nM; apparent Kd [8]: 51 nM
AUAAGUAUAGGAUAUACAGGUAAGCGUUCUUACCGAUCCAGACAUGAGGAUCACCCAUGUAGAAGGAUACGUCU |  |  | 8.18 nM | 7.87 nM | 
AUACCAUCCCAAGGAUAUGUUACCUAGACAUGAGGAUCACCCAUGUGAGAUUAGAGCUGUCGCGUACAGAAGGUGGUGAUGACA |  |  | 25.3 nM | 28.1 nM | 
AUAGCAUGAGUAGGAUAUUUUGAGCGUUGUGCAAAAGAAGGACUGACCGUGAUUAUAAUAUACAUGAGGAUCACCCAUGUUACA |  |  | 9.42 nM | 8.03 nM | 
AUAUCCUCAACAGGAUAUACACGUGACUAAAUGGUAGAAGGGUUAGCAGACGACAUGAGGAUCACCCAUGUUUAGGAUAAAGCG | 10.7 nM | 9.66 nM |  |  | 
AUAUGUUGAGGAUAUACAUGAGGAUCACCCAUGUAAUAUGAACGGAAUGAUUUAAGGAGUAGAAGGCAACACCA |  |  | 12.8 nM | 24.4 nM | 
AUCACUGUGAAAGAUACCAGCGCCCUACCUAUCUUCUGUUACAUGAGGAUCACCCAUGUUCGCCCUUGGCAGCUUGAGAUGGAUC |  |  |  |  | apparent Kd [5]: 49 nM; apparent Kd [6]: 70.6 nM
AUCAUGAUUUUAGGAUAUAUGACGUUAUACAAUGGACAUGAGGAUCACCCAUGUAGUCGCGCUCUAUAGAAGGAAAGCUCAGUU |  |  | 44.1 nM | 36.5 nM | 
AUCGGUAAAACUCAGGAUAUAGAAAUAGACACAUGAGGAUCACCCAUGUUAACUACACAAAGAAUCUAGAAGGGAGCAGGUGUCUA | 78.2 nM | 44.9 nM |  |  | 
AUGAGCUGAGGAUAUAUUAACCUGUACAUGAGGAUCACCCAUGUAGCGUGUAGAGUGAGAAUAGAAGGCAGACAUC |  |  | 17.2 nM | 12.8 nM | 
AUGAUGUAAGGAUAUUGCGCGAUGUUUACCAUUGGUCUGCACAAGAAGGUACAUGAGGAUCACCCAUGUGGGCC |  |  | 27.9 nM | 39.9 nM | 
AUGUCCUAAACGGCCGCCACUUACAUGAGGAUCACCCAUGUUUACCGAUAUGGUUGUUGCUUUCCAAGGACCGGGUUUAAUCUGC |  |  |  |  | apparent Kd (designed as: OFF switch for tryptophan, no ligand): 12.7 nM; apparent Kd (ligand present: tryptophan, designed as: OFF switch for tryptophan): 13.5 nM
CAAACAUUAUCAGGAUAUGUGCAAGAUCCGACAUGAGGAUCACCCAUGUUGCGGCAUCUCGGUUGACAGAAGGGAUCAUCGCCU | 11.2 nM | 10.1 nM |  |  | 
CAAUAUUUCCAGAAGGGCAAGCUAACACCAACUGCAGGAUAUGGUUUCAUACAACAUGAGGAUCACCCAUGUGGCACAGGUUCC | 18.6 nM | 17.2 nM |  |  | 
CAAUGAAACAUUCAGGAUAUGGUACAAGGAACAUGAGGAUCACCCAUGUCAAGAAAAGAAAAUCACCAGAAGGGAACAAGACAAAA | 41.5 nM | 32.3 nM |  |  | 
CAAUGACCCAAGGAUAUCUGCAGACGCGAGCCCAGAGAAGGUGGGACAUGAGGAUCACCCAUGUUCUCGUGUGA |  |  | 37 nM | 73.1 nM | 
CACUACAUGAGGAUCACCCAUGUCUUCCGACGAGGACCGGUACGGCCGCCACUCGAACCUCCAACUAAUACCUCAACCGUCUGAU |  |  |  |  | apparent Kd [7]: 80.5 nM; apparent Kd [8]: 54.6 nM
CACUGACAUGAGGAUCACCCAUGUAUGCUCGACCAAGGAUAUUGAUCAGACAAGCAUACGCAAGAAGGUGGUGAGA | 222 nM | 105 nM |  |  | 
CAGACGUAGAUUACAUGAGGAUCACCCAUGUCAUACCAGAUCAGAAGGGUUCUAGAGCGUACUCAACAGGAUAUGAUAAGUCCC | 18.3 nM | 16.5 nM |  |  | 
CAGUGAAGAGGAUAUACAUGAGGAUCACCCAUGUACCGUGGUCCAUAUCAUAAUUCGAGUAGAAGGCUUAACCA |  |  | 114 nM | 108 nM | 
CAUCCUCUUUGACAUGAGGAUCACCCAUGUAUUGCAGUGACCAGAAGGCGUUCCCACAAAGUGGACGAGGAUAUGGAAAAGCCG |  |  | 193 nM | 184 nM | 
CAUUUACAUGAGGAUCACCCAUGUUAUUCUACCCAAGGAUAUCGGGAAAGUAGAACAAGUCGAGAAGGUGGUGCGC | 29.5 nM | 25.6 nM |  |  | 

Sequence | apparent Kd [1] | apparent Kd [2] | apparent Kd [3] | apparent Kd [4] | further results
CCAAACACUGGAGGAUAUGCAAGAACAUGAGGAUCACCCAUGUAGUAACGAUAAAGAAAACAAGCGCAGAAGGCCACAUCUCUA | 14.2 nM | 6.49 nM |  |  | 
CCAGCCCUUCUAGAUACCAGCUUUCAAUAUAAGACAACUCACAUGAGGAUCACCCAUGUUAGCCCUUGGCAGCUAAGAUCCACAA |  |  |  |  | apparent Kd [5]: 52.1 nM; apparent Kd [6]: 57.3 nM
CCCUCCAGAACGGCCGCCACUAAAGGGUUGUGUGCGACUCCGGAACAUGAGGAUCACCCAUGUCUUAGGACCGGGUUCCCUUCUA |  |  |  |  | apparent Kd [7]: 62 nM; apparent Kd [8]: 56.5 nM
CCGCUUGCAGGAUAUACAUGAGGAUCACCCAUGUUAAGAGAACAGUAACAAAGCAUUUGUAGAAGGGCAAUACG |  |  | 9.81 nM | 9.19 nM | 
CCGUACCCGGAGAAGGAAGUCGUUGGAUGGCCAACAUGAGGAUCACCCAUGUGAUUUCAACUUACUUAGGAUAUCCAAAAUGAG | 58.4 nM | 24.1 nM |  |  | 
CCUCGUAAUGAGGAUAUUAGGAAUUCUGGUCCAUAAGAAGGCAUGACAUGAGGAUCACCCAUGUAGCGGAUGGG |  |  | 102 nM | 145 nM | 
CCUUAACAUGAGGAUCACCCAUGUCUGGAUACCAGAUACAGAUAAAUCCCUUGGCAGCCAAAAUAUGAAAGAAAUAAAAUAAGAA |  |  |  |  | apparent Kd (designed as: ON switch for theophylline, no ligand): 41.3 nM; apparent Kd (ligand present: theophylline, designed as: ON switch for theophylline): 48.9 nM
CGAAACAUGAGGAUCACCCAUGUGUAGAUCCUGCAAGCAUAUAGAAGGUCGUCACUCCGUCACGCGAAGGAUAUAUUAAGUGCC |  |  | 210 nM | 168 nM | 
CGAGUGUGAGGAUAUCAGUUCAAUAGGGCUACGCCGUGUCGUGAGAAGGCACAUGAGGAUCACCCAUGUAAUAA |  |  | 58.3 nM | 122 nM | 
CGCGGAACAUGAGGAUCACCCAUGUUAUGUAACAGCAAACUAAGAAGGCGUUAUAUAAGUAUGGACGAGGAUAUUAGCUUGAGU | 24.3 nM | 8.8 nM |  |  | 
CGGCAUGGAACAGGAUAUGGGUAAUUCAUUUGACCAGAAGGGUUCUUCAGCAGCCGUUGCACAUGAGGAUCACCCAUGUCAUAU | 29.7 nM | 10 nM |  |  | 
CGGGUGUAGACAGGAUAUGCAAAUAAAGGUGAAGCAGAAGGGUCACAUGAGGAUCACCCAUGUCACUAAAUUGGCGGUAUAAGA |  |  | 39 nM | 159 nM | 
CGUACAGUCGAAGGAUAUUCGCGGGAGUUUGCCGAAGAAGGUCGCUAGUAGGGUGACAUGCUGUGACAUGAGGAUCACCCAUGU |  |  | 165 nM | 239 nM | 
CGUUAGCAGUAGAAGGUAGCCGGCAGGUCAGGGCGACCACAUGAGGAUCACCCAUGUCUAUGUUCUAAGGAUAUACUGACCCAA |  |  | 5.2 nM | 5.59 nM | 
CGUUCAGUCCAGCGGUUACAUGAGGAUCACCCAUGUUUAGAGAGAAGGGUUGGCACCAGGAUGUAACAGGAUAUCUCGCUUACG | 171 nM | 71.5 nM |  |  | 
CUAAGAUAAGAAGGAUAUAAAACAUGAGGAUCACCCAUGUAAAAGUACAUCACACUACAAAUGGAUUAGAAGGUCUUAAUAACC |  |  | 10.2 nM | 8.47 nM | 
CUCAGGCUGCGAGGAUAUCCGUCGAAUCAAACAGGAGAAGGCGCAUACAUGAGGAUCACCCAUGUGCUGACUUGUCCGUGAAUC |  |  | 5.46 nM | 6.37 nM | 
CUCUCGCAAGGAUAUACACAGUGGAAUAUCAUAAGGUGAACACAUGAGGAUCACCCAUGUAGAAGGUGCAUAAG |  |  |  | 38.5 nM | 
CUGAAAGUAGAGGAUAUGUGAAUAGCAGCGAUGACAGAAGGCUACACAUGAGGAUCACCCAUGUAAUCCCGUGC |  |  | 20.4 nM | 28.1 nM | 
CUGGAUCCGGGAGGAUAUAGACGUUCAGCCUCGUUGCUAACAAGACAUGAGGAUCACCCAUGUAUCUAGAAGGCCCGCCUGGGA | 19.8 nM | 13.8 nM |  |  | 
CUGUUUGUUUGGGUCUGUCAAAAGAACGAUACCAGCCGCAUUAUGGGCCCUUGGCAGCGUAGGACAUGAGGAUCACCCAUGUACG |  |  |  |  | apparent Kd [5]: 18.7 nM; apparent Kd [6]: 35.2 nM
CUUAUGAUCGAGGAUAUCACAAAUGGGCAGCGUUGAGAAGGCGACACAUGAGGAUCACCCAUGUAAUCAACAGU |  |  | 18.4 nM | 15.9 nM | 
GAACAUGAGGAUCACCCAUGUAGACGCAGGCUAAUAGAAUCGAGAAGGGCUAUAUGGGAACGCCAGCAGGAUAUCGGAGGUCAA | 84 nM | 49.1 nM |  |  | 
GACAGGACGACAUGAGGAUCACCCAUGUGUUAGCGUGGAUAGCAGGAUAUAUUAUUUAGACUCGGAUAGAAGGGCUCGGACCUA |  |  | 18.3 nM | 14.5 nM | 
GACAUGAGGAUCACCCAUGUGAAGCAUGGUGGGCGCUCGUCCUAGGAUAUCUGCAAGUAGCUAGGAGAGAAGGAGGUAGCCAAA |  |  | 76.3 nM | 57.6 nM | 
GACGAGUGCGAGUCACAUGAGGAUCACCCAUGUAACCAUGGGCAGGAUAUCUACCAGUUACUUUCAGAGAAGGGCCAACGAACU | 419 nM | 108 nM |  |  | 
GAGAGAUAAGGAUAUCCACAACGGGACAUGAGGAUCACCCAUGUACCCUCAUUCCUCGCAGGAGAAGGUAUCAUGU |  |  | 22.4 nM | 44.3 nM | 

From the EternaBench riboswitch data
